In ChEMBL document CHEMBL4513216, “Probing the Open Global Health Chemical Diversity Library for Multistage-Active Starting Points for Next-Generation Antimalarials” (ACS Infect Dis, 2020):

Assay: Toxicity liver stage against HepG2, at 10uM
Format: cell-based
Design: test concentration 10 uM, cell line HepG2-A16-CD81EGFP
Conditions: human, HepG2-A16-CD81EGFP cells; read-out: INHIBITION
Outline: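 Uninfected HepG2-A16-CD81EGFP cells, 3 × 10^3 per well, 1536-well, plated on prespotted compound at 10 μM final, parasite-free screening media added to match infected plates; puromycin 10 μM positive, DMSO 0.5% negative; run in parallel with 48 h PbLuc assay at 37 °C, 5% CO2; viability by CellTiter-Glo luminescence, normalized to controls.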

SMILES: CCOC(=O)CN1CCC2(CC1)CC(=O)c1ccc3ccccc3c1O2
- cytotoxicity at 10 µM: 3.33%

SMILES: Cc1cc(CN2C[C@@H]3COC[C@]3(COCC(=O)N(C)C)C2)no1
- cytotoxicity at 10 µM: 1.44%

SMILES: O=C1CC(c2ccccc2)c2sc(C(=O)O)c(-c3ccccc3)c2N1 (configuration not stated)
- cytotoxicity at 10 µM: -2.31%

SMILES: Cc1ccc(CN2CCC3(CC(C(=O)NCC4CC4)=NO3)C2)cc1C (configuration not stated)
- cytotoxicity at 10 µM: 3.84%

SMILES: CCn1ncc(Nc2[nH]cnc3nncc2-3)c1C
- cytotoxicity at 10 µM: 7.29%

SMILES: CN1CCCC(c2cccc(-c3ccccc3F)n2)C1 (configuration not stated)
- cytotoxicity at 10 µM: 2.58%

SMILES: Cc1ccccc1C(C#N)NC(=O)CCCOc1cccnc1 (configuration not stated)
- cytotoxicity at 10 µM: -0.398%

SMILES: Cc1cc(C)nc(NC2CC(=O)N(C(C)(C)C)C2)n1 (configuration not stated)
- cytotoxicity at 10 µM: -5.81%

SMILES: c1ncc2c(n1)CN(Cc1cn3ccsc3n1)CC2
- cytotoxicity at 10 µM: 11.3%

SMILES: CCN(CC)Cc1ccc(CNC(=O)C(C)(C)n2cc(Br)cn2)cc1
- cytotoxicity at 10 µM: 33.6%

SMILES: Cc1nc(C)n(CC2CCCCN2CCCO)n1 (configuration not stated)
- cytotoxicity at 10 µM: 4.37%

SMILES: NC(=O)COc1ccc(CNCc2c(F)cccc2F)cc1
- cytotoxicity at 10 µM: -5.03%

SMILES: CCOC(C)c1noc(CN2CCNCC2)n1 (configuration not stated)
- cytotoxicity at 10 µM: 1.03%

SMILES: CN(C)c1cccc(C(=O)Nc2cn(C)c(=O)n(C)c2=O)c1
- cytotoxicity at 10 µM: 3.34%

SMILES: COc1ccc(CNC(=O)NCCc2nc(C)c(C)s2)cn1
- cytotoxicity at 10 µM: -0.0813%

SMILES: Cn1cnc2c1CCN(Cc1ccc(Cl)c3cccnc13)C2
- cytotoxicity at 10 µM: 10.6%

SMILES: O=C1CN(C(=O)CN(CC2CCC2)CC(F)(F)F)CCN1
- cytotoxicity at 10 µM: 0.821%

SMILES: O=C(c1occc1CN1C(=O)Cc2ccccc21)N1CC(O)C1
- cytotoxicity at 10 µM: -4.43%

SMILES: CCN(C(=O)CCCOC)C(c1ccc(Cl)cc1)c1ccccn1 (configuration not stated)
- cytotoxicity at 10 µM: -7.25%

SMILES: CC(C)N(C)S(=O)(=O)N1CCCC1C(=O)N1CCSCC1 (configuration not stated)
- cytotoxicity at 10 µM: -16.5%

SMILES: CC(c1ccccc1)N(C)C(=O)CNCCn1cccn1 (configuration not stated)
- cytotoxicity at 10 µM: 4.58%

SMILES: COCCN1CCN(Cc2nc(-c3ccoc3)no2)CC1
- cytotoxicity at 10 µM: 16%

SMILES: Cc1ccc(CNCc2nnc3n2CCCC3C(F)(F)F)s1 (configuration not stated)
- cytotoxicity at 10 µM: 20.7%

SMILES: CC(O)CN1CCC(CNCc2ccc(S(C)(=O)=O)cc2)CC1 (configuration not stated)
- cytotoxicity at 10 µM: -21.4%

SMILES: CC(C)Cn1c2c(ccc1=O)CC(NC(=O)c1ccsc1)CC2 (configuration not stated)
- cytotoxicity at 10 µM: -109%

SMILES: COC[C@@]12CCC[C@@H]1CN(C(=O)Cc1ccco1)C2
- cytotoxicity at 10 µM: -102%

SMILES: Cc1cccc(C(=O)N2C[C@H](NS(C)(=O)=O)[C@@H]3OCCC[C@@H]32)n1
- cytotoxicity at 10 µM: -77.4%

SMILES: CCCOC(=O)N1CCCC(c2nnc(CN3CCOCC3)n2C)C1 (configuration not stated)
- cytotoxicity at 10 µM: 2.19%

SMILES: O=C(NC1CCc2ccccc2C1)C1CCN(Cc2ccco2)CC1 (configuration not stated)
- cytotoxicity at 10 µM: -0.339%

SMILES: COc1ccccc1S(=O)(=O)N1CCC2(CC1)[C@H](O)C[C@@H]2O
- cytotoxicity at 10 µM: 9.12%

SMILES: CC(=O)Nc1ccc(CNCc2cccnc2N(C)C)cc1
- cytotoxicity at 10 µM: -7.49%

SMILES: CC(C)(O)CCc1cccc(C(=O)NCCC2=CSC3=NCCCN23)c1
- cytotoxicity at 10 µM: 9.17%

SMILES: CCC(CO)N(Cc1ccccn1)C(=O)c1ccc(CSC)o1 (configuration not stated)
- cytotoxicity at 10 µM: -5.06%

SMILES: CC(C)Cc1cc(C(=O)N2CCC(C(=O)N3CCOCC3)CC2)on1
- cytotoxicity at 10 µM: -8.61%

SMILES: CCCc1nnc2sc(C3CCN(CCOC)CC3)nn12
- cytotoxicity at 10 µM: 6.76%

SMILES: CCc1[nH]c2c(CNC(=O)C3CCCN(C)C3)cc(C)cc2c1C (configuration not stated)
- cytotoxicity at 10 µM: -15.6%

SMILES: CC(C)n1ccnc1C1CCCN(c2cc(C(=O)NC3CC3)ccn2)C1 (configuration not stated)
- cytotoxicity at 10 µM: -0.352%

SMILES: Cn1ncc2c(N3CCC(F)(F)CC3)nc(-c3ccncc3)nc21
- cytotoxicity at 10 µM: 9.74%

SMILES: C1CCC(c2nc3c(c(N4CC(N5CCOCC5)C4)n2)CCNCC3)C1
- cytotoxicity at 10 µM: -10.2%

SMILES: COCC(=O)N[C@H]1C[C@@H](C(=O)NCCc2cccc(Cl)c2)N(C)C1
- cytotoxicity at 10 µM: 1.72%

SMILES: CC(C)N1CCOC(CC(=O)N2CC(c3ccncc3)C2)C1 (configuration not stated)
- cytotoxicity at 10 µM: 7.44%

SMILES: N[C@H]1CN(C(=O)c2ccccc2Oc2ccccc2)C[C@@H]1C1CC1
- cytotoxicity at 10 µM: -0.948%

SMILES: Cc1ccc2c(C(=O)N(C)C)cc(-c3cnn(CCO)c3)nc2c1C
- cytotoxicity at 10 µM: 3.69%

SMILES: COCc1ncc(CN2CC[C@@](O)(COC)C(C)(C)C2)cn1
- cytotoxicity at 10 µM: -2.79%

SMILES: C/C=C(\C)CN(CCN1CCOCC1)Cc1ccco1
- cytotoxicity at 10 µM: 11.1%

SMILES: CCOC(=O)N1CCN(C(=O)C(CC)n2cccn2)CC1 (configuration not stated)
- cytotoxicity at 10 µM: -0.193%

SMILES: CCCn1ncc(CN2CCCCC2CCCOC)c1C (configuration not stated)
- cytotoxicity at 10 µM: -15.2%

SMILES: O[C@H]1[C@H](n2cc(-c3cccnc3)nn2)c2ccccc2C12CCNCC2
- cytotoxicity at 10 µM: -10.5%

SMILES: COc1ncccc1NC(=O)N(C1CC1)C(C)C(C)C (configuration not stated)
- cytotoxicity at 10 µM: 8.42%

SMILES: Cc1ccc(NC2CCN(C(=O)C(C(C)C)n3cncn3)CC2)nn1 (configuration not stated)
- cytotoxicity at 10 µM: -3.01%

SMILES: Cc1nc(C)n(CC2CCCN(Cc3cccc(F)c3F)C2)n1 (configuration not stated)
- cytotoxicity at 10 µM: -10.3%

SMILES: CC(C(=O)NCc1ccc(N2CCCCCC2)nc1)n1cncn1 (configuration not stated)
- cytotoxicity at 10 µM: -11.2%

SMILES: COc1ccccc1OCCNCc1c(C(C)C)nn(C)c1N(C)C
- cytotoxicity at 10 µM: -12.8%

SMILES: CN1CCOC(CNCc2cccc(OC(F)(F)F)c2)C1 (configuration not stated)
- cytotoxicity at 10 µM: -12%

SMILES: CC1CN(C)CCN1C(=O)c1cnc2c(cnn2C2CCCC2)c1 (configuration not stated)
- cytotoxicity at 10 µM: -12.8%

SMILES: CCN1CCC(NC(=O)CN2CCCC2Cn2nc(C)nc2C)CC1 (configuration not stated)
- cytotoxicity at 10 µM: -12.7%

SMILES: CC(C)c1nnc2n1CCN(C(=O)c1ccnc(-n3ccnc3)c1)C2
- cytotoxicity at 10 µM: -29%

SMILES: Cc1nc(-c2ccccc2)n(CC(=O)NC(C)C)n1
- cytotoxicity at 10 µM: -14.1%

SMILES: COc1ccc(CNC(=O)Nc2cccnc2N2CCCC2)cc1OC
- cytotoxicity at 10 µM: -24.6%

SMILES: CC(=O)Nc1nc(CN(C)C2CCCN(c3cccnn3)C2)cs1 (configuration not stated)
- cytotoxicity at 10 µM: -11.1%

SMILES: COc1ccccc1OCC(=O)NS(=O)(=O)c1ccc(Cl)s1
- cytotoxicity at 10 µM: -4.93%

SMILES: Cc1ccc(C(=O)NC2CCN(C(=O)Nc3ccncc3)CC2)o1
- cytotoxicity at 10 µM: 1.48%

SMILES: CN(C(=O)c1cccc(Cl)c1)C1CCN(c2ccccn2)CC1
- cytotoxicity at 10 µM: -8.8%

SMILES: Cc1nc(CN(C)C2CCN(Cc3ccc4c(c3)CCC4)C2)no1 (configuration not stated)
- cytotoxicity at 10 µM: -18.2%

SMILES: COC(=O)C(NC(=O)c1ccco1)c1cc(F)ccc1F (configuration not stated)
- cytotoxicity at 10 µM: -11.5%

SMILES: O=C(c1cc2c(s1)CCC2)N1CCCCC1Cn1cccn1 (configuration not stated)
- cytotoxicity at 10 µM: -4.86%

SMILES: Cn1ccc(C(=O)N2CCN(c3ncccn3)CC2)cc1=O
- cytotoxicity at 10 µM: -11.6%

SMILES: COc1cc(C(=O)N(C2CC2)C2CC(=O)NC2=O)ccc1C (configuration not stated)
- cytotoxicity at 10 µM: -3.58%

SMILES: Cc1nc(C)n(CC2CCCN2CCOc2ccc(C#N)cc2)n1 (configuration not stated)
- cytotoxicity at 10 µM: -10.1%

SMILES: CC(NC(=O)NCCCn1cncn1)c1ccccc1Cl (configuration not stated)
- cytotoxicity at 10 µM: 3.01%

SMILES: Cc1nc(C(=O)N2CCCC(n3cncn3)C2)cs1 (configuration not stated)
- cytotoxicity at 10 µM: 5.7%

SMILES: COCCNC(=O)[C@H]1C[C@H]2OCC[C@H]2N(Cc2ccoc2)C1
- cytotoxicity at 10 µM: -75.7%

SMILES: Cn1ccnc1C(=O)N1C[C@@H]2CCN(c3cnccn3)C[C@@H]2C1
- cytotoxicity at 10 µM: -97%

SMILES: O=C(CC1CCCC1)N1CCn2cc(Cn3cccn3)nc2C1
- cytotoxicity at 10 µM: -75.4%

SMILES: O=C1COC2(COCCN(c3ccccn3)C2)CN1c1cccc(F)c1 (configuration not stated)
- cytotoxicity at 10 µM: -103%

SMILES: O=C(c1ccoc1)N1CC[C@@H]2O[C@@H](COCCN3CCCC3)CC[C@@H]21
- cytotoxicity at 10 µM: -89.7%

SMILES: CO[C@H]1CN(CC2CC2)[C@@H]2CCCO[C@H]12
- cytotoxicity at 10 µM: -118%

SMILES: COCC(=O)N1CCn2c(CN3CCN(C)CC3)cnc2C1
- cytotoxicity at 10 µM: -70%

SMILES: O=C(Nc1cccnc1)[C@H]1CN(Cc2ccco2)C[C@H]2OCC[C@@H]12
- cytotoxicity at 10 µM: -114%

SMILES: Cc1ccc2c(n1)N(Cc1cccnc1)CCN(C(=O)C1CC1)C2
- cytotoxicity at 10 µM: -61.7%

SMILES: CCOc1ccc(CN2CC[C@@H]3CC[C@H](C2)N3)cc1CO
- cytotoxicity at 10 µM: 5.99%

SMILES: COC(=O)Cn1c(=O)[nH]c2cn(-c3ccc(F)cc3)c(=O)n21
- cytotoxicity at 10 µM: 1.09%
